Test results as given in ChEMBL document CHEMBL2385045, “Discovery of novel 4-(2-fluorophenoxy)quinoline derivatives bearing 4-oxo-1,4-dihydrocinnoline-3-carboxamide moiety as c-Met kinase inhibitors” (Bioorg Med Chem, 2013).

How the values were obtained:
[1] = target: T1, Hepatocyte growth factor receptor (Homo sapiens, UniProt P08581); experiment: Inhibition of wild type GST-tagged c-Met kinase domain (1058 to 1365) (unknown origin) expressed in Sf9 cells by HTRF assay
[2] = target: T1, Hepatocyte growth factor receptor; experiment: Inhibition of c-Met (unknown origin) using poly (Glu, Tyr) 4:1 as substrate after 30 mins by HTRF assay
[3] = target: T2, Vascular endothelial growth factor receptor 2 (Homo sapiens, UniProt P35968); experiment: Inhibition of VEGFR-2 (unknown origin) using poly (Glu, Tyr) 4:1 as substrate after 30 mins by HTRF assay
Procedure, shortened: (§1)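 HTRF kinase assay on plates precoated with 20 µg/mL poly(Glu,Tyr) 4:1. ATP (10 mM solution) in 50 mM HEPES pH 7.0 buffer with DTT, MgCl₂, MnCl₂ and 0.1% NaN₃. Compound in 1% DMSO; reaction started with purified kinase and run 30 min at 25 °C. Stopped with Streptavidin-XL665 plus TK antibody cryptate and read at 320/615. Inhibition relative to enzyme and no-enzyme controls; IC50 from the inhibition curves.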

[4] = target: Platelet-derived growth factor receptor alpha (Homo sapiens, UniProt P16234); experiment: Inhibition of PDGFRalpha (unknown origin) using poly (Glu, Tyr) 4:1 as substrate after 30 mins by HTRF assay; procedure, shortened: as §1
[5] = system: A549; experiment: Cytotoxicity against c-Met-dependent human A549 cells assessed as growth inhibition after 72 hrs by MTT assay; details: A549, 72 h
[6] = Cytotoxicity against c-Met-dependent human U87MG cells assessed as growth inhibition after 72 hrs by MTT assay; type: functional, cell-based, U-87MG ATCC; details: U-87 MG
Procedure, shortened: (§2)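 Cells grown in MEM with 10% FBS. About 4×10³ cells/well were seeded and incubated 24 h at 37 °C, 5% CO₂, then exposed to compound for 72 h. MTT was added (terminal 5 µg/mL) for 4 h at 37 °C, and formazan was dissolved in DMSO. IC50 is the mean of three determinations.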

[7] = system: HT-29; experiment: Cytotoxicity against c-Met-dependent human HT-29 cells assessed as growth inhibition after 72 hrs by MTT assay; details: HT-29, 72 h
[8] = target: Mast/stem cell growth factor receptor Kit (Homo sapiens, UniProt P10721); experiment: Inhibition of c-Kit (unknown origin) using poly (Glu, Tyr) 4:1 as substrate after 30 mins by HTRF assay; procedure, shortened: as §1
[9] = target: T3, Receptor-type tyrosine-protein kinase FLT3 (Homo sapiens, UniProt P36888); experiment: Inhibition of Flt-3 (unknown origin) using poly (Glu, Tyr) 4:1 as substrate after 30 mins by HTRF assay; procedure, shortened: as §1
T3 sequence (P36888 whole entry): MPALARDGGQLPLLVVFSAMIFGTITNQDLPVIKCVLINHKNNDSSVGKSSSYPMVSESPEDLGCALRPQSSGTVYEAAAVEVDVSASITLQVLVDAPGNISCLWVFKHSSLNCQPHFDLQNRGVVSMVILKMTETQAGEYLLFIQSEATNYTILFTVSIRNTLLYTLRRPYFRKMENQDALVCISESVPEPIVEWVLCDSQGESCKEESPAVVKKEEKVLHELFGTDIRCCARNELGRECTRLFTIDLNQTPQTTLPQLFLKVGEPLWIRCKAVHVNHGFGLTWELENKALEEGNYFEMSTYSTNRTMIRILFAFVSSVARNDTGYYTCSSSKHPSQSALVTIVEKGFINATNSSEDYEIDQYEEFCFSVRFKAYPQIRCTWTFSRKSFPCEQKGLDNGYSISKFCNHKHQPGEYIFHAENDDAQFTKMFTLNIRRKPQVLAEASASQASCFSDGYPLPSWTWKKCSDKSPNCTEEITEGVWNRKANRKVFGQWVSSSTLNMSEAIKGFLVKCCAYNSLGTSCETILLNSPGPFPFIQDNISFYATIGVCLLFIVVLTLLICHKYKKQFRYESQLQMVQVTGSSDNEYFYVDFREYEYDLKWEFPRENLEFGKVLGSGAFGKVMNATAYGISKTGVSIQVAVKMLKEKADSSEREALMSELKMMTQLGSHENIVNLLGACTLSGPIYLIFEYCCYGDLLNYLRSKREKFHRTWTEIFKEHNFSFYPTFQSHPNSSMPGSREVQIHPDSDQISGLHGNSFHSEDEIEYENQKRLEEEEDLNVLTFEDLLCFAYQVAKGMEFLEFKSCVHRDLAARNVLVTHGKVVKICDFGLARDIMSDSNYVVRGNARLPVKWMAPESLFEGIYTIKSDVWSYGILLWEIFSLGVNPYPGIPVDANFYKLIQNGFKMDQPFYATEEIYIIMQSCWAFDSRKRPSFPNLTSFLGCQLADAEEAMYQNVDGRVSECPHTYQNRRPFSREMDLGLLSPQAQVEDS

[10] = system: SMMC-7721; experiment: Cytotoxicity against c-Met-dependent human SMMC7721 cells assessed as growth inhibition after 72 hrs by MTT assay; type: functional, cell-based; details: SMMC-7721, 72 h; procedure, shortened: as §2
[11] = target: Epidermal growth factor receptor (Homo sapiens, UniProt P00533); experiment: Inhibition of EGFR (unknown origin) using poly (Glu, Tyr) 4:1 as substrate after 30 mins by HTRF assay; procedure, shortened: as §1
[12] = system: MKN-45; experiment: Cytotoxicity against c-Met-dependent human MKN45 cells assessed as growth inhibition after 72 hrs by MTT assay; details: MKN-45, 72 h
[13] = Cytotoxicity against c-Met-independent human H460 cells assessed as growth inhibition after 72 hrs by MTT assay; details: NCI-H460, 72 h
[14] = target: T1, Hepatocyte growth factor receptor; experiment: Inhibition of c-Met (unknown origin)
Procedure, shortened: as §1, with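 “°C.” for “°C. Stopped with Streptavidin-XL665 plus TK antibody cryptate and read at 320/615.”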

[15] = target: T2, Vascular endothelial growth factor receptor 2; experiment: Inhibition of VEGFR-2 (unknown origin)

SMILES	IC50 [5] [nM]	IC50 [6] [nM]	IC50 [7] [nM]	IC50 [10] [nM]	IC50 [12] [nM]	IC50 [13] [nM]	also measured
COc1cc2c(Oc3ccc(-c4cnc(Cc5ccccc5)n(C)c4=O)cc3F)ccnc2cc1OCCCN1CCOCC1							IC50 [1]: 8.9 nM
COc1cc2c(Oc3ccc(NC(=O)c4nn(-c5ccccc5C(F)(F)F)c5ccccc5c4=O)cc3F)ccnc2cc1OCCCN1CCCC1	35	350	110	250	22	55	IC50 [2]: 0.59 nM; IC50 [3]: 15.4 nM; IC50 [4]: 27.3 nM; IC50 [8]: 3.9 nM; IC50 [9]: 8.5 nM; IC50 [11]: > 10 µM
COc1cc2c(Oc3ccc(-c4cnc(Nc5ccccc5)n(C)c4=O)cc3F)ccnc2cc1OCCCN1CCOCC1							IC50 [14]: 4.9 nM
COc1cc2c(Oc3ccc(NC(=O)c4nn(-c5ccccc5)c5ccccc5c4=O)cc3F)ccnc2cc1OCCCN1CCOCC1	570	1460	1170	1130	960	690	
COc1cc2c(Oc3ccc(NC(=O)c4nn(-c5ccc(Cl)cc5)c5ccccc5c4=O)cc3F)ccnc2cc1OCCCN1CCCCC1	200	1620	2120	330	230	640	
COc1cc2c(Oc3ccc(NC(=O)N4CCN(c5ccccc5)C4=O)cc3F)ccnc2cc1OCCCN1CCOCC1							IC50 [15]: 30 nM
COc1cc2c(Oc3ccc(NC(=O)c4nn(-c5ccc(Cl)c(C(F)(F)F)c5)c5ccccc5c4=O)cc3F)ccnc2cc1OCCCN1CCC(C)CC1	240	540	490	370	140	110	
